CHT block = inhibitors of human choline transporter CHT; High affinity choline transporter 1 (Homo sapiens), Q9GZV3; CHT-expressing cells, membrane potential dye, choline response; hits give low values; B-score at 10 µM; hit rate 0.86% among 310,000; AID 488975, 2010;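 active = B-score over 3 SD under the library average, and starting fluorescence ratio not unusually high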;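 note: choline stimulus applied at its EC90 after an EC20 pre-addition; B-score computed on integrated fluorescence ratio after choline addition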
CHT allo act = CHT positive allosteric modulators, primary screen, cell-based, membrane potential dye, choline EC20 | CHT-expressing cells; hits give high values; LV-AA mutant CHT in HEK293 cells | B-score at 10 µM | hit rate 0.49% among 310,000 | AID 488977, 2010;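 active = initial fluorescence not abnormally high and integrated response B-score, plate-corrected, over 3 SD above library mean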
procasp7 counter = procaspase-7 activators, primary screen, counter-screen for procaspase-3 activator project, biochemical, absorbance, HTS, human | Caspase-7 (Homo sapiens), P55210 | recombinant procaspase-7, Ac-DEVD-pNA absorbance 405 nm; D23A/D198A/D206A triple mutant, cannot self-cleave; scale: DMSO 0, 5 µM enzyme 100 | activation, % at 8.5 µM | hit rate 0.093% among 330,000;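 active = percent activation above the screen-wide mean plus 3 SD, cut at about 25% in these data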
Target sequence (P55210 whole entry D23A/D198A/D206A): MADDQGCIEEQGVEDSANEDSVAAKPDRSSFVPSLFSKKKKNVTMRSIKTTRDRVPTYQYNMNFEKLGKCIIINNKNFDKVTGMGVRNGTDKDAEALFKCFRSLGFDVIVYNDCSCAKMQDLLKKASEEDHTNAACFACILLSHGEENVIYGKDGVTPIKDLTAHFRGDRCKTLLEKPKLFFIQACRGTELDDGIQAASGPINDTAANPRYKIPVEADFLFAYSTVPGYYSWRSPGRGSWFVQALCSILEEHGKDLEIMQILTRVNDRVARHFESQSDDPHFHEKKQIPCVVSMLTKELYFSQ
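Assay system: Uncleavable procaspase-7 mutant enzyme; Input: 2 µM procaspase-7 mutant as dispensed; Also added: DEVD-pNA substrate; Medium: Zinc-free HEPES pH 7.4 with 300 mM NaCl, 0.01% Triton X-100; Timing: 1 h compound preincubation, 2 h substrate cleavage, 25 °C; Measured by: Epi-absorbance of released pNA at 405 nm, two timepoints.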
proCasp3 act = activators of human procaspase-3 D3A mutant, primary screen, biochemical, absorbance, PC-3 D3A mutant, single concentration; recombinant procaspase-3 D3A, Ac-DEVD-pNA absorbance 405 nm; activation, % at 8.5 µM; hit rate 0.11% among 330,000;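 active = activation above the mean of all tested compounds plus 3 SD, cut at about 21% in these data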
Target sequence (P42574 whole entry D9A/D28A/D175A): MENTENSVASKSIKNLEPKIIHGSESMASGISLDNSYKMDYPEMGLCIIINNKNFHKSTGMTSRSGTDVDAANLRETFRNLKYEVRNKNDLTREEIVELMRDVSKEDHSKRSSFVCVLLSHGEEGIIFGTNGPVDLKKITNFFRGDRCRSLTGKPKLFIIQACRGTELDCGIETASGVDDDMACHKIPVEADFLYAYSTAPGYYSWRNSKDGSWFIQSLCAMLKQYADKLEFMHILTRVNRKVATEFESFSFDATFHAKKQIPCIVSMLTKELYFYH
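Test system: Procaspase-3 D3A mutant, all three cleavage aspartates alanine | Dosing: Single dose, 8.5 µM nominal compound, 0.8% DMSO | Schedule: 1 h preincubation, 2 h reaction | Technique: 405 nm absorbance of p-nitroaniline, reads at 0 and 120 min | Repeats: One well per compound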
CHT act confirm = CHT activators, confirmation, cell-based, membrane potential dye, duplicate | shares compounds with CHT allo act | CHT-expressing cells, membrane potential dye fluorescence (FDSS); % of choline EC20–EC90 response window; HEK293 expressing CHT LV-AA mutant; choline added at its EC20 | activation, % at 10 µM | hit rate 91% among 2,500 | AID 504833, 2011;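 active = primary screen active, with duplicate mean activation above negative control mean plus 3 SD, cut at about 11% in these data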
HEK293 MP dye = membrane potential response in parental HEK293 cells, counter-screen for CHT activator project, cell-based, membrane potential dye. shares compounds with CHT allo act. membrane potential dye fluorescence (FDSS); measured after EC20 choline addition. ratio readout change at 10 µM, hits read low. hit rate 62% among 2,500. AID 623908, 2012;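 active = duplicate-averaged ratio beyond 3 SD from buffer wells, up or down, though filed actives are nearly all decreases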
Of the large screens only hits and unclear results are named; the others gave an inactive call (follow-up assays come after a bar, where shown). In the library only some 1.3% were active in any assay of this set; here they are far more common.

Cn1nccc1C(=O)N1CCCC(N2CCN(Cc3ccc4c(c3)OCO4)CC2)C1 (stereo unspecified)	none (no result: procasp7 counter, proCasp3 act)
CCCc1cc(=O)oc2cc(OCC(=O)NCCCn3ccnc3)ccc12	none | CHT act confirm 51.7 | HEK293 MP dye -30.9
Cc1cc(Br)ccc1N=C1NC(=O)CS1	none
CCOc1ccc2[nH]c(C)c(CN(C)C)c(=O)c2c1	none | CHT act confirm 52.6 | HEK293 MP dye -25
CCC(C)(C)C1CCc2nc3ccccc3c(C(=O)OC(C)C(=O)Nc3c(C)n(C)n(-c4ccccc4)c3=O)c2C1 (stereo unspecified)	CHT allo act 10.7 | CHT act confirm 32.0 | HEK293 MP dye inactive
CC(=O)N1CCN(c2ccccc2NC(=O)COc2cc(C)ccc2C(C)C)CC1	CHT allo act 10 | CHT act confirm 44 | HEK293 MP dye inactive
c1ccc(C[n+]2ccc3ccccc3c2)cc1	CHT allo act 6.31 | CHT act confirm 42.7 | HEK293 MP dye -48.2
CC[n+]1c(/C=C(/C)SC)sc2ccccc21	CHT allo act 6.85 | CHT act confirm 59.1 | HEK293 MP dye -23.5
CCOC(=O)c1c(NC(=O)COc2cccc3c2CCN(C)C3=O)sc2c1CCC2	none | CHT act confirm 25 | HEK293 MP dye inactive
CCC[C@H]1COCCS(=O)(=O)N1Cc1ccccc1F	none | CHT act confirm inactive | HEK293 MP dye inactive
Cc1ccc(S(=O)(=O)N2CCN(C(=O)COC(=O)C3CCC3)CC2)c(C)c1	none
Cc1cc(C)c2[nH]c(=O)c(C(c3nnnn3CC3CCCO3)N3CCC(C)CC3)cc2c1 (stereo unspecified)	none
COc1ccc(C(C)=O)cc1CSc1nc2ccccc2c(=O)n1-c1ccccc1	none
CN1CCN(CCCNC(=O)c2ccc(CSCc3cccc(Cl)c3)o2)CC1	none
COc1ccc(C(C)=O)cc1CSc1nnc2c(Cl)cc(Cl)cn12	CHT allo act 9.6 | CHT act confirm 84 | HEK293 MP dye -89
CCN(CC)C(=O)CSc1nnc(CCCCCNC(=O)OC(C)(C)C)o1	none
CCCn1c(CN2CCN(C(=O)OCC)CC2)nc2cc(NC(=O)CC)ccc21	none | CHT act confirm 9.8 | HEK293 MP dye inactive
CC1CCC(C(C)C)C(OC(=O)C[n+]2cc(-c3ccc(Cl)cc3)n3c2CCC3)C1 (stereo unspecified)	CHT allo act 13.9 | CHT act confirm 83.3 | HEK293 MP dye inactive
O=c1[nH]nc(Cc2ccc([N+](=O)[O-])cc2)c2ccccc12	none
CCCn1c(N2CCN(Cc3cccc(C)c3)CC2)nc2c1c(=O)[nH]c(=O)n2C	none | CHT act confirm 12.3 | HEK293 MP dye -27.6
CCn1c2ccccc2c2n[nH]c(=S)nc21	none
Cc1cc2c3c([nH]c2cc1S(=O)(=O)NCCCOC(C)C)CC(C)(C)CC3=O	none
CCN(CC)CCCNC1=C(Cl)C(=O)c2ccccc2C1=O	none | CHT act confirm 61.4 | HEK293 MP dye -53.8
COc1cc2c(cc1OC)n(CC(=O)NC1CCCCCC1)n1c(C)cc(=O)nc21	none
Cn1c(-c2ccc3ccccc3n2)nc2cnccc21	none | CHT act confirm 44.6 | HEK293 MP dye -39.5
COc1ccc(C(C)=O)cc1CSc1nc2ccccc2c(=O)n1-c1ccccc1C	none | CHT act confirm 25 | HEK293 MP dye inactive
COc1ccc(C(=O)N/C(=C\c2cn(S(=O)(=O)N(C)C)c3ccccc23)C(=O)NCCN2CCOCC2)cc1OC	none
CCN(CC)CCCNc1nc2ccccc2[nH]1	CHT allo act 7.8 | CHT act confirm 34.8 | HEK293 MP dye -34.5
NCCCC[C@H]1CN=C(N)N1CCc1cccc2ccccc12	none
COC(=O)COc1ccc(-c2ccccc2)cc1C=O	CHT allo act 20.1 | CHT act confirm inactive | HEK293 MP dye inactive
Cc1cc(OCC(=O)Nc2ccccc2N2CCCC2)ccc1C(C)C	none
COC(=O)c1cc(S(=O)(=O)Nc2ccc(C)cn2)c[nH]1	none
c1ccc(-c2nc3cnccn3c2Nc2ccc3c(c2)OCCO3)cc1	none
Cc1ccc2c(c1)-n1c(nc3ccccc3c1=O)C(CC(C)C)NC2=O (stereo unspecified)	none (no result: CHT block, CHT allo act)
CN1CCN(c2ccc([N+](=O)[O-])cc2NC(=O)c2cccs2)CC1	CHT allo act 6.6 | CHT act confirm 52 | HEK293 MP dye -82
COc1ccc(OC)c2nc(-c3ccncc3)ccc12	none | CHT act confirm 51.7 | HEK293 MP dye -52
Cn1c(=O)c2c(nc(CN3CCN(c4cccc(Cl)c4)CC3)n2CCc2ccccc2)n(C)c1=O	CHT allo act 9.3 | CHT act confirm 24 | HEK293 MP dye inactive
Cc1ccc(C(=O)c2c3ccc(C(F)(F)F)cc3[n+]([O-])n2CCC(N)=O)cc1	none
Cn1c(=O)c2c(nc(SCCN3CCOCC3)n2Cc2ccc(F)cc2)n(C)c1=O	none
Nc1sc(-c2ccccc2)n[n+]1Cc1cccc2cccnc12	CHT allo act 7.8 | CHT act confirm 12 | HEK293 MP dye inactive
CCC(=O)c1ccc(OCC(=O)OC(C)C(=O)N2CCc3ccccc32)cc1 (stereo unspecified)	none
N#Cc1ccc(NC(=O)COC(=O)CCc2nc3ccccc3c(=O)[nH]2)cc1	none
C#CCOCCOCCOCCNc1nc(N2CCN(C(=O)[C@H](CCCCN)n3cc([C@@H](N)[C@H](C)CC)nn3)CC2)nc(N2CCN(C(=O)[C@H](CCCCN)n3cc([C@@H](N)CC(N)=O)nn3)CC2)n1	none (no result: CHT block, CHT allo act)
CC1(C)CC(N2CCCC2)=CC(=[N+]2CCCC2)C1	CHT allo act 8.6 | CHT act confirm 58 | HEK293 MP dye -34
c1ccc2[nH]c(NCCCN3CCOCC3)nc2c1	CHT allo act 6.35 | CHT act confirm 38.4 | HEK293 MP dye -33.2
CCCc1cc(=O)oc2cc(OCC(=O)NCCCN3CCOCC3)ccc12	none | CHT act confirm 37.1 | HEK293 MP dye -35.5
OC(CNCc1ccccn1)c1ccccc1 (stereo unspecified)	none
CC(C)[C@H](NS(=O)(=O)c1ccccc1)C(=O)Nc1nccs1	none (no result: CHT block, CHT allo act)
CCOC(=O)C1CCN(C(=O)c2ccc(S(=O)(=O)Nc3ccccc3OC)cc2)CC1	none (no result: CHT block, CHT allo act)

Bioassay records: PubChem BioAssay, several laboratories
